# Measurements taken from ChEMBL document CHEMBL5625195, “Identification of novel tetrahydroquinoxaline derived phenyl ureas as modulators of the hepatitis B virus nucleocapsid assembly” (Eur J Med Chem, 2023).
# Activity calls are given as the source filed them. The rule behind the calls is not given here.
# Tests used:
# Hepatitis B virus [1] = assay: Antiviral activity against HBV infected in AML12HBV10 cells assessed as decrease in capsid assembly at 2 uM after 2 days by Northern blot hybridization; type: functional, organism-based; conditions: time 2.0 day
# How it was run: (§1)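 AML12HBV10 cells (mouse hepatocyte line carrying tetracycline-inducible, envelope-deficient HBV genome) in 24-well plates. Tetracycline was removed for 24 h before treatment; tetracycline-maintained cells served as negative control. Cells were mock (DMSO) or compound treated for a further 48 h. Intracellular capsids and core-associated DNA were resolved by native agarose gel particle assay.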
# Hepatitis B virus [2] = assay: Antiviral activity against HBV infected in AML12HBV10 cells assessed as reduction in viral DNA replication at 2 uM after 2 days by Northern blot hybridization; type: functional, organism-based; conditions: time 2.0 day
# How it was run: (§2)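 AML12HBV10 cells in 24-well plates were kept with or without tetracycline for 24 h. Tet-maintained cells served as the no-pgRNA negative control. Cells were then mock (DMSO) or compound treated for 48 h. Total viral RNA and encapsidated pgRNA were read by Northern blot with rRNA as loading control. Core protein was read by Western blot (C-terminal 14-residue antibody, β-actin control), capsids by native particle gel assay, and replication intermediates by Southern blot.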
# Hepatitis B virus [3] = assay: Antiviral activity against HBV infected in AML12HBV10 cells assessed as accumulation of capsid at 5 uM after 2 days by Northern blot hybridization; type: functional, organism-based; conditions: time 2.0 day; how it was run: as §1
# Hepatitis B virus [4] = assay: Antiviral activity against HBV infected in AML12HBV10 cells assessed as reduction in encapsidated pgRNA at 2 uM after 2 days by Northern blot hybridization; type: functional, organism-based; conditions: time 2.0 day
# How it was run: (§3)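 AML12HBV10 cells were induced by tetracycline withdrawal for 24 h, then mock (DMSO) or compound treated for 48 h, with tetracycline-maintained cells as negative control. Encapsidated pgRNA was detected by Northern blot hybridization, using ribosomal RNA as loading control.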
# Hepatitis B virus [5] = assay: Antiviral activity against HBV infected in AML12HBV10 cells assessed as decrease in capsid assembly at 1 to 5 uM after 2 days by Northern blot hybridization; type: functional, organism-based; conditions: dose 1-5 µM, time 2.0 day; how it was run: as §1
# Hepatitis B virus [6] = assay: Antiviral activity against HBV infected in AML12HBV10 cells assessed as reduction viral replication incubated for 48 hrs; type: functional, organism-based; conditions: AML12HBV10, 48 h
# How it was run: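 AML12HBV10 cells were seeded at 2 x 10^4 per well without tetracycline. After one day, 2-fold serial dilutions (10 μM to 0.08 μM) were applied for 48 h. Lysates were denatured, neutralized and dot-blotted, then hybridized with a 32P-labelled riboprobe specific for HBV minus-strand DNA and read by phosphorimager. EC50 was the concentration reducing HBV DNA by 50%.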
# Hepatitis B virus [7] = assay: Antiviral activity against HBV infected in AML12HBV10 cells assessed as decrease in viral DNA replication at 1 to 5 uM after 2 days by Northern blot hybridization; type: functional, organism-based; conditions: dose 1-5 µM, time 2.0 day; how it was run: as §2
# Hepatitis B virus [8] = assay: Antiviral activity against HBV infected in AML12HBV10 cells assessed as change in core protein at 1 to 5 uM after 2 days by Northern blot hybridization; type: functional, organism-based; conditions: dose 1-5 µM, time 2.0 day; how it was run: as §2
# [9] = (§4) Cytotoxicity against mouse AML12 cells assessed as reduction in cell viability incubated for 48 hrs by MTT assay; type: toxicity, cell-based; conditions: AML12 cells
# How it was run: (§5)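 Stable AML12HBV10 hepatocytes (AML12-derived), cultured without tetracycline, were exposed to 2-fold serial dilutions (50 μM to 1.56 μM) for 48 h. Viability was inspected microscopically and quantified by MTT. CC50 was the concentration lowering viability by 50%.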
# Hepatitis B virus [10] = assay: Antiviral activity against HBV infected in AML12HBV10 cells assessed as change in total viral RNA at 1 to 5 uM after 2 days by Northern blot hybridization; type: functional, organism-based; conditions: dose 1-5 µM, time 2.0 day; how it was run: as §2
# Hepatitis B virus [11] = assay: Antiviral activity against HBV infected in AML12HBV10 cells assessed as decrease in encapsidated pgRNA at 1 to 5 uM after 2 days by Northern blot hybridization; type: functional, organism-based; conditions: dose 1-5 µM, time 2.0 day; how it was run: as §3
# Hepatitis B virus [12] = assay: Antiviral activity against HBV infected in AML12HBV10 cells assessed as reduction in encapsidated pgRNA at 5 uM after 2 days by Northern blot hybridization; type: functional, organism-based; conditions: time 2.0 day; how it was run: as §3
# Hepatitis B virus [13] = assay: Antiviral activity against HBV infected in AML12HBV10 cells assessed as reduction in viral DNA replication at 5 uM after 2 days by Northern blot hybridization; type: functional, organism-based; conditions: time 2.0 day; how it was run: as §2
# Hepatitis B virus [14] = assay: Antiviral activity against HBV infected in AML12HBV10 cells assessed as change in encapsidated pgRNA at 1 uM after 2 days by Northern blot hybridization; type: functional, organism-based; conditions: time 2.0 day; how it was run: as §3
# Hepatitis B virus [15] = assay: Antiviral activity against HBV infected in AML12HBV10 cells assessed as change in DNA replication intermediates at 1 uM after 2 days by Northern blot hybridization; type: functional, organism-based; conditions: time 2.0 day; how it was run: as §2
# Hepatitis B virus [16] = assay: Antiviral activity against HBV infected in AML12HBV10 cells assessed as change in core protein at 1 uM after 2 days by Northern blot hybridization; type: functional, organism-based; conditions: time 2.0 day; how it was run: as §2
# Hepatitis B virus [17] = assay: Antiviral activity against HBV infected in AML12HBV10 cells assessed as change in capsids at 1 uM after 2 days by Northern blot hybridization; type: functional, organism-based; conditions: time 2.0 day; how it was run: as §1
# Hepatitis B virus [18] = assay: Antiviral activity against HBV infected in AML12HBV10 cells assessed as change in total viral RNA at 1 uM after 2 days by Northern blot hybridization; type: functional, organism-based; conditions: time 2.0 day; how it was run: as §2
# Hepatitis B virus [19] = assay: Antiviral activity against HBV infected in AML12HBV10 cells assessed as change in capsid associated viral DNA at 1 uM after 2 days by Northern blot hybridization; type: functional, organism-based; conditions: time 2.0 day; how it was run: as §1
# AML12 = assay: as §4; type: toxicity, cell-based; conditions: aml12, 48 h; how it was run: as §5
structure (smiles),measurement,setting,value
COC(=O)C1=C(C)NC(c2ncc(F)cc2F)=N[C@H]1c1ccc(F)cc1Cl,Activity,Hepatitis B virus [1],Active
same,Activity,Hepatitis B virus [2],Active
same,Activity,Hepatitis B virus [3],Active
same,Activity,Hepatitis B virus [4],Active
O=C(Nc1ccc(F)c(Cl)c1)N1CCN(C(=O)Nc2ccc(F)c(Cl)c2)c2ccccc21,Activity,Hepatitis B virus [5],Active
same,EC50,Hepatitis B virus [6],1010 nM
same,Activity,Hepatitis B virus [7],Active
same,Activity,Hepatitis B virus [8],inactive
same,CC50 at 48 h,[9],> 12500 nM
same,Activity,Hepatitis B virus [10],inactive
same,Activity,Hepatitis B virus [11],Active
CCC(C)NS(=O)(=O)c1ccc(F)c(C(=O)Nc2ccc(F)c(F)c2)c1 (stereo unspecified),Activity,Hepatitis B virus [12],Active
same,Activity,Hepatitis B virus [13],Active
C=C1[C@H](CO)[C@@H](O)C[C@@H]1n1cnc2c(=O)[nH]c(N)nc21,Activity,Hepatitis B virus [14],inactive
same,Activity,Hepatitis B virus [15],Active
same,Activity,Hepatitis B virus [16],inactive
same,Activity,Hepatitis B virus [17],inactive
same,Activity,Hepatitis B virus [18],inactive
same,Activity,Hepatitis B virus [19],Active
O=C(Nc1ccc(F)c(Cl)c1)N1CCNc2ccccc21,Activity,Hepatitis B virus [5],Active
same,EC50,Hepatitis B virus [6],510 nM
same,Activity,Hepatitis B virus [7],Active
same,Activity,Hepatitis B virus [8],inactive
same,CC50,AML12,> 100000 nM
same,Activity,Hepatitis B virus [10],inactive
same,Activity,Hepatitis B virus [11],Active
